How the values were obtained:
[1] = system: Heart; test: Drug uptake in Sprague-Dawley rat heart at 25 to 35 uCi, iv after 30 mins postinjection by […]; assay type: ADME, organism-based; conditions: in vivo, 0.5 h
In short: (§1)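 Mature male Sprague-Dawley rats (250–400 g) under 2–3% isoflurane got 25–35 μCi tracer in 100–150 μL saline via tail vein. Groups of at least 4 were euthanized at 5 min, 30 min, 1 h or 2 h. Brain was dissected into regions, and tissues were weighed and gamma counted against an injectate standard. Values are %ID/g, mean ± SD.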

[2] = system: Lung; test: Drug uptake in Sprague-Dawley rat lung at 25 to 35 uCi, iv after 5 mins postinjection by […]; assay type: ADME, organism-based; conditions: in vivo; in short: as §1
[3] = Drug uptake in Sprague-Dawley rat fat at 25 to 35 uCi, iv after 2 hrs postinjection by […]; assay type: ADME, organism-based, Adipose tissue; conditions: in vivo; in short: as §1
[4] = system: Muscle tissue; test: Drug uptake in Sprague-Dawley rat muscle at 25 to 35 uCi, iv after 5 mins postinjection by […]; assay type: ADME, organism-based; conditions: in vivo; in short: as §1
[5] = system: Kidney; test: Drug uptake in Sprague-Dawley rat kidney at 25 to 35 uCi, iv after 1 hr postinjection by […]; assay type: ADME, organism-based; conditions: in vivo; in short: as §1
[6] = system: Striatum; test: Drug uptake in Sprague-Dawley rat brain striatum at 25 to 35 uCi, iv after 5 mins postinjection by […]; assay type: ADME, organism-based; conditions: in vivo; in short: as §1
[7] = system: Liver; test: Drug uptake in Sprague-Dawley rat liver at 25 to 35 uCi, iv after 1 hr postinjection by […]; assay type: ADME, organism-based; conditions: in vivo; in short: as §1
[8] = system: Liver; test: Drug uptake in Sprague-Dawley rat liver at 25 to 35 uCi, iv after 2 hrs postinjection by […]; assay type: ADME, organism-based; conditions: in vivo; in short: as §1
[9] = system: Muscle tissue; test: Drug uptake in Sprague-Dawley rat muscle at 25 to 35 uCi, iv after 1 hr postinjection by […]; assay type: ADME, organism-based; conditions: in vivo; in short: as §1
[10] = system: Liver; test: Drug uptake in Sprague-Dawley rat liver at 25 to 35 uCi, iv after 30 mins postinjection by […]; assay type: ADME, organism-based; conditions: in vivo, 0.5 h; in short: as §1
[11] = system: Lung; test: Drug uptake in Sprague-Dawley rat lung at 25 to 35 uCi, iv after 1 hr postinjection by […]; assay type: ADME, organism-based; conditions: in vivo; in short: as §1
[12] = system: Muscle tissue; test: Drug uptake in Sprague-Dawley rat muscle at 25 to 35 uCi, iv after 2 hrs postinjection by […]; assay type: ADME, organism-based; conditions: in vivo; in short: as §1
[13] = system: Bone; test: Drug uptake in Sprague-Dawley rat bone at 25 to 35 uCi, iv after 30 mins postinjection by […]; assay type: ADME, organism-based, Bone element; conditions: in vivo, 0.5 h; in short: as §1
[14] = system: Liver; test: Drug uptake in Sprague-Dawley rat liver at 25 to 35 uCi, iv after 5 mins postinjection by […]; assay type: ADME, organism-based; conditions: in vivo; in short: as §1
[15] = system: Blood; test: Drug uptake in Sprague-Dawley rat blood at 25 to 35 uCi, iv after 5 mins postinjection by […]; assay type: ADME, organism-based; conditions: in vivo; in short: as §1
[16] = Drug uptake in Sprague-Dawley rat fat at 25 to 35 uCi, iv after 30 mins postinjection by […]; assay type: ADME, organism-based, Adipose tissue; conditions: in vivo, 0.5 h; in short: as §1
[17] = system: Kidney; test: Drug uptake in Sprague-Dawley rat kidney at 25 to 35 uCi, iv after 5 mins postinjection by […]; assay type: ADME, organism-based; conditions: in vivo; in short: as §1
[18] = system: Heart; test: Drug uptake in Sprague-Dawley rat heart at 25 to 35 uCi, iv after 5 mins postinjection by […]; assay type: ADME, organism-based; conditions: in vivo; in short: as §1
[19] = system: Bone; test: Drug uptake in Sprague-Dawley rat bone at 25 to 35 uCi, iv after 1 hr postinjection by […]; assay type: ADME, organism-based, Bone element; conditions: in vivo; in short: as §1
[20] = system: Kidney; test: Drug uptake in Sprague-Dawley rat kidney at 25 to 35 uCi, iv after 2 hrs postinjection by […]; assay type: ADME, organism-based; conditions: in vivo; in short: as §1
[21] = system: Hippocampus; test: Drug uptake in Sprague-Dawley rat brain hippocampus at 25 to 35 uCi, iv after 5 mins postinjection by […]; assay type: ADME, organism-based; conditions: in vivo; in short: as §1
[22] = system: Blood; test: Drug uptake in Sprague-Dawley rat blood at 25 to 35 uCi, iv after 30 mins postinjection by […]; assay type: ADME, organism-based; conditions: in vivo, 0.5 h; in short: as §1
[23] = system: Blood; test: Drug uptake in Sprague-Dawley rat blood at 25 to 35 uCi, iv after 2 hrs postinjection by […]; assay type: ADME, organism-based; conditions: in vivo; in short: as §1
[24] = system: Bone; test: Drug uptake in Sprague-Dawley rat bone at 25 to 35 uCi, iv after 5 mins postinjection by […]; assay type: ADME, organism-based, Bone element; conditions: in vivo; in short: as §1
[25] = system: Heart; test: Drug uptake in Sprague-Dawley rat heart at 25 to 35 uCi, iv after 1 hr postinjection by […]; assay type: ADME, organism-based; conditions: in vivo; in short: as §1
[26] = system: Cortex; test: Drug uptake in Sprague-Dawley rat brain cortex at 25 to 35 uCi, iv after 5 mins postinjection by […]; assay type: ADME, organism-based; conditions: in vivo; in short: as §1
[27] = system: Lung; test: Drug uptake in Sprague-Dawley rat lung at 25 to 35 uCi, iv after 2 hrs postinjection by […]; assay type: ADME, organism-based; conditions: in vivo; in short: as §1
[28] = system: Lung; test: Drug uptake in Sprague-Dawley rat lung at 25 to 35 uCi, iv after 30 mins postinjection by […]; assay type: ADME, organism-based; conditions: in vivo, 0.5 h; in short: as §1
[29] = system: Brain; test: Drug uptake in Sprague-Dawley rat brain at 25 to 35 uCi, iv after 2 hrs postinjection by […]; assay type: ADME, organism-based; conditions: in vivo; in short: as §1
[30] = Drug uptake in Sprague-Dawley rat fat at 25 to 35 uCi, iv after 5 mins postinjection by […]; assay type: ADME, organism-based, Adipose tissue; conditions: in vivo; in short: as §1
[31] = system: Cerebellum; test: Drug uptake in Sprague-Dawley rat brain cerebellum at 25 to 35 uCi, iv after 5 mins postinjection by […]; assay type: ADME, organism-based; conditions: in vivo; in short: as §1
[32] = system: Bone; test: Drug uptake in Sprague-Dawley rat bone at 25 to 35 uCi, iv after 2 hrs postinjection by […]; assay type: ADME, organism-based, Bone element; conditions: in vivo; in short: as §1
[33] = system: Muscle tissue; test: Drug uptake in Sprague-Dawley rat muscle at 25 to 35 uCi, iv after 30 mins postinjection by […]; assay type: ADME, organism-based; conditions: in vivo, 0.5 h; in short: as §1
[34] = system: Brain; test: Drug uptake in Sprague-Dawley rat brain at 25 to 35 uCi, iv after 5 mins postinjection by […]; assay type: ADME, organism-based; conditions: in vivo; in short: as §1
[35] = system: Heart; test: Drug uptake in Sprague-Dawley rat heart at 25 to 35 uCi, iv after 2 hrs postinjection by […]; assay type: ADME, organism-based; conditions: in vivo; in short: as §1
[36] = system: Kidney; test: Drug uptake in Sprague-Dawley rat kidney at 25 to 35 uCi, iv after 30 mins postinjection by […]; assay type: ADME, organism-based; conditions: in vivo, 0.5 h; in short: as §1
[37] = system: Brain; test: Drug uptake in Sprague-Dawley rat brain at 25 to 35 uCi, iv after 1 hr postinjection by […]; assay type: ADME, organism-based; conditions: in vivo; in short: as §1
[38] = system: Blood; test: Drug uptake in Sprague-Dawley rat blood at 25 to 35 uCi, iv after 1 hr postinjection by […]; assay type: ADME, organism-based; conditions: in vivo; in short: as §1
[39] = Drug uptake in Sprague-Dawley rat fat at 25 to 35 uCi, iv after 1 hr postinjection by […]; assay type: ADME, organism-based, Adipose tissue; conditions: in vivo; in short: as §1
[40] = system: Brain; test: Drug uptake in Sprague-Dawley rat brain at 25 to 35 uCi, iv after 30 mins postinjection by […]; assay type: ADME, organism-based; conditions: in vivo, 0.5 h; in short: as §1

Drug uptake [1]: 0.109 % ID/g
Drug uptake [2]: 1.577 % ID/g
Drug uptake [3]: 0.249 % ID/g
Drug uptake [4]: 0.091 % ID/g
Drug uptake [5]: 1.298 % ID/g
Drug uptake [6]: 0.911 % ID/g
Drug uptake [7]: 2.214 % ID/g
Drug uptake [8]: 1.791 % ID/g
Drug uptake [9]: 0.056 % ID/g
Drug uptake [10]: 1.769 % ID/g
Drug uptake [11]: 0.327 % ID/g
Drug uptake [12]: 0.035 % ID/g
Drug uptake [13]: 0.157 % ID/g
Drug uptake [14]: 1.506 % ID/g
Drug uptake [15]: 0.073 % ID/g
Drug uptake [16]: 0.207 % ID/g
Drug uptake [17]: 2.018 % ID/g
Drug uptake [18]: 0.321 % ID/g
Drug uptake [19]: 0.148 % ID/g
Drug uptake [20]: 1.339 % ID/g
Drug uptake [21]: 0.837 % ID/g
Drug uptake [22]: 0.037 % ID/g
Drug uptake [23]: 0.02 % ID/g
Drug uptake [24]: 0.334 % ID/g
Drug uptake [25]: 0.066 % ID/g
Drug uptake [26]: 0.911 % ID/g
Drug uptake [27]: 0.199 % ID/g
Drug uptake [28]: 0.481 % ID/g
Drug uptake [29]: 0.095 % ID/g
Drug uptake [30]: 0.132 % ID/g
Drug uptake [31]: 0.743 % ID/g
Drug uptake [32]: 0.138 % ID/g
Drug uptake [33]: 0.08 % ID/g
Drug uptake [34]: 0.823 % ID/g
Drug uptake [35]: 0.047 % ID/g
Drug uptake [36]: 1.896 % ID/g
Drug uptake [37]: 0.124 % ID/g
Drug uptake [38]: 0.029 % ID/g
Drug uptake [39]: 0.241 % ID/g
Drug uptake [40]: 0.226 % ID/g
SMILES: O=C(c1ccc([18F])cc1)C1CCN([C@@H]2Cc3ccccc3C[C@H]2O)CC1 (stereo in doubt; (-))

— ChEMBL document CHEMBL1140914, “Synthesis and in vitro and in vivo evaluation of 18F-labeled positron emission tomography (PET) ligands for imaging the vesicular acetylcholine transporter” (J Med Chem, 2009)
